Source: PubChem (Sanford-Burnham Center for Chemical Genomics)
Rows were chosen to be rich in hits. Some 1.5% of all compounds tested hit in one or more screens of this group.
EBI2 antag: EBI2 receptor antagonists, beta-arrestin recruitment, primary screen, cell-based, luminescence, 7a,25-OHC stimulation, uHTS | G-protein coupled receptor 183 (Homo sapiens), P32249 | 7a,25-OHC stimulated | inhibition, % at 5 µM | actives 0.81% (n = 360,000); in the data active means inhibition above about 38%;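 further: enzyme fragment complementation signal reports receptor beta-arrestin coupling in cells; 0% = agonist plus DMSO wells and 100% = wells without agonist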
Target sequence (P32249 whole entry, looked up, the tested form may be a part): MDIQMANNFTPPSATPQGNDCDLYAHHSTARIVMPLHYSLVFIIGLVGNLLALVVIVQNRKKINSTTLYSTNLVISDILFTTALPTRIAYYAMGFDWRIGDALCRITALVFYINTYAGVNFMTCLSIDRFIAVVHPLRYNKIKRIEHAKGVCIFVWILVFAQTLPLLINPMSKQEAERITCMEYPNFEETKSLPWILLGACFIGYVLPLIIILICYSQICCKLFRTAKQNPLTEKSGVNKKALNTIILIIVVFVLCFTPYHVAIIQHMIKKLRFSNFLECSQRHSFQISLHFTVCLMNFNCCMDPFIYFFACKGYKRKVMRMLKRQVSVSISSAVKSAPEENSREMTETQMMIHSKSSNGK
APJ antagonist: antagonists of human apelin receptor APJ, primary screen, CHO-K1 cells, beta-arrestin complementation, luminescence. actives 0.32% (n = 330,000). inhibition, % at 20 µM. AID 2521, 2010. P35414;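 active means inhibition above about 40% at 20 µM, limit read from the data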;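 further: cells challenged with 10 nM apelin-13 agonist together with compound; plate controls were apelin-13 plus DMSO wells for no effect and DMSO wells lacking apelin-13 for full effect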
CCR6 antag: CCR6 receptor antagonists, primary screen, cell-based, CHO-K1, luminescence, beta-arrestin, uHTS. CHO-K1 CCR6 PathHunter beta-arrestin, CCL20-stimulated. actives 0.49% (n = 340,000). inhibition, % at 20 µM. C-C chemokine receptor type 6 (Homo sapiens), P51684;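 active means compounds whose inhibition of the agonist-driven luminescence signal at 20 µM reaches about 50%, limit read from the data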;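 further: cells stimulated with CCL20 at 14 nM final; plate controls were DMSO with CCL20 for no effect and DMSO without agonist for full effect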
APJ agonist: agonists of human apelin receptor APJ, primary screen, CHO-K1 cells, PathHunter beta-arrestin, luminescence; P35414; 0% DMSO wells, 100% apelin; activation, % at 20 µM; actives 0.11% (n = 330,000);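 active means activation more than six SD over the plate average, tested at 20 µM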;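 further: 0% = DMSO alone and 100% = apelin-13 at 10 nM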
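Assay system: CHO-K1 cells stably expressing ProLink-tagged human APJ and arrestin–beta-gal acceptor. Compound dosing: 20 µM single point, 1% DMSO. Times: 16-18 h seeding, 90 min dark compound exposure, 60 min detection. Detection: beta-gal luminescence. Evaluation: APJ–arrestin association signal. Controls: negative DMSO alone, positive Apelin-13 at 10 nM.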
CXCR6 inh: CXCR6 receptor inhibitors, primary screen, cell-based, beta-arrestin, luminescence, CHO-K1 PathHunter, 1536-well; C-X-C chemokine receptor type 6 (Homo sapiens), O00574; inhibition, % at 20 µM; actives 0.36% (n = 360,000); AID 602244, 2012; in the data active means inhibition above about 34%, passing the limit was not always enough;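 further: antagonist mode with CXCL16 agonist at 10 nM final; 0% = 10 nM CXCL16 with DMSO and 100% = unstimulated wells without agonist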
Numbers without * were called inactive; nt = no result shown.

SMILES	EBI2 antag	APJ antagonist	CCR6 antag	APJ agonist	CXCR6 inh
CCOC(=O)N1CCN(C(=O)c2ccc(Cn3c(=S)[nH]c4cc(OCC)c(OCC)cc4c3=O)cc2)CC1	-34	-4	-29	27*	-8
CC(C)(C)C1CCC(=NNC(=S)NCc2ccccc2)CC1 (configuration not stated)	14	2	52*	0	11
COc1cc(OC)cc(-c2nc3ccccc3c(=O)n2OC(=O)c2ccc(C)c(C)c2)c1	-18	-17	-11	11*	-7
Cc1ccc(-n2nc(C)c3c(C)c(CCC(=O)Nc4ccc(CN5CCCC5)cc4)c(C)nc32)cc1	14	-4	52*	0	-10
Cc1ccc(CN2C(=O)CSC(C)C2=O)cc1 (configuration not stated)	1	12	8	-4	-4
CC(C)(C)CC(C)(C)c1ccc(O)c(CN2CCN(CCC#N)CC2)c1	2	3	11	-4	1
COC1=C(c2ccccc2)C(=O)c2ccccc2C1=O	-1	-14	6	12*	0
Cc1cc(C)c2c(=O)n(CC(=O)Nc3cccc(Cl)c3C)sc2n1	2	-13	12	2	80*
COc1cc(/C=C(\C#N)C(=O)NCC2CCCO2)ccc1OCCC(C)C (configuration not stated)	11	14	2	1	10
Cc1cc(Cl)ccc1OCC(=O)OCC(=O)N1CCC(C(N)=O)CC1	-8	8	1	-2	9
COc1ccccc1COCC(O)CN(Cc1ccco1)Cc1ccccc1O (configuration not stated)	7	2	88*	-2	4
CCCCn1c(N)c(N(CC(C)C)C(=O)C2CCN(S(=O)(=O)c3ccc(C)cc3C)CC2)c(=O)[nH]c1=O	1	-18	8	-5	5
CCCC(=O)NC1=C(Cl)C(=O)c2ccccc2C1=O	-31	nt	107*	nt	99*
Cc1ccc(CNC(=O)c2oc3ccc(S(=O)(=O)N4CCOCC4)cc3c2C)cc1	35	-8	-4	9	-5
O=C(COC(=O)/C=C/c1ccccc1[N+](=O)[O-])Nc1ccc(S(=O)(=O)N2CCOCC2)cc1	1	0	5	0	6
CCN(CC)S(=O)(=O)c1ccc(N=Nc2cc(C)cc(Br)c2O)cc1	26	30	58*	-7	42*
CCCCOCCCNC(=O)C[C@@H]1C[C@@]2(C(=O)OCC)CCCC=C2N(CCc2ccc(OC)c(OC)c2)C1=O	6	nt	nt	nt	nt
CN(Cc1ccccc1)S(=O)(=O)c1ccc(NC(=S)NC(=O)C2CCCCC2)cc1	18	5	51*	-4	33
O=C(O)c1ccc(NC2=C/C(=N/S(=O)(=O)c3cccs3)c3ccccc3C2=O)cc1	-28	nt	nt	nt	14
CN(C)C(=O)c1ccc(NC(=O)c2cccc(S(=O)(=O)N3CCN(Cc4ccccc4)CC3)c2)cc1	-23	nt	2	nt	-5
C=C(C)[C@@H]1CC[C@]2(C(=O)O)CC[C@]3(C)[C@H](CC[C@@H]4[C@@]5(C)CC[C@H](O)C(C)(C)[C@@H]5CC[C@]43C)[C@@H]12	-3	4	-11	3	1
COc1cccc(CNc2cc(CSc3ccc(Cl)cc3)nc(C)n2)c1	49*	12	11	-3	0
CCCCOc1cccc(C(=O)NC(=S)Nc2cccc(C(F)(F)F)c2)c1	7	24	51*	-4	30
CC(C)c1ccc(O)c(NC(=S)NC(=O)c2ccc3c(c2)OCO3)c1	8	13	nt	-10	45*
CCC(NC(=O)c1ccccc1NC(=O)c1ccccc1)C(=O)NNC(=O)c1cccnc1 (configuration not stated)	-7	9	4	-5	-1
SMILES	EBI2 antag	APJ antagonist	CCR6 antag	APJ agonist	CXCR6 inh
CCOc1ccc(C(=O)NC(=S)Nc2ccc(N3CCC(C)CC3)cc2)cc1[N+](=O)[O-]	8	nt	53*	nt	24
O=S1(=O)C=C(Sc2nc3ccccc3s2)c2ccccc21	nt	20	72*	-3	nt
CCOC(=O)/C(=C\c1cccnc1)C(=O)c1cc(C(C)=O)c(Nc2ccccc2)s1	81*	69*	100*	-5	93*
Cc1sc(/C=C2\C(=O)ON=C2c2ccccc2)cc1Br	nt	2	nt	-3	nt
Cc1ccc(NC(=O)CCNS(=O)(=O)c2ccc3c(c2)CCC(=O)N3)cc1	-1	0	3	-6	-4
COc1ccc(S(=O)(=O)N2CCC(C(=O)NCc3ccncc3)CC2)cc1	-12	-7	9	1	-7
COc1cc(NC(=O)C2(C)CCCN(C(C)C)C2)cc(OC)c1OC (configuration not stated)	-6	nt	nt	nt	-12
NS(=O)(=O)c1ccc(CCNc2ccn3nc(-c4ccccc4)cc3n2)cc1	10	nt	nt	nt	-4
Cc1cc(/C=C(\C#N)C(=O)NCc2cccs2)c(C)n1-c1ccccc1F	51*	11	7	-5	7
CCn1c(NC)cc(=O)n(C)c1=O	0	-5	2	3	-4
O=C(NC(=S)Nc1cccnc1)c1cccc(Br)c1	1	11	58*	-3	20
CNC(=O)COc1coc(CN2CCN(C(=O)c3ccco3)CC2)cc1=O	-1	-5	-2	7	1
CCN1/C(=C2/SC(=S)NC2=O)Sc2ccccc21	0	10	4	-6	2
O=C1/C(=C/c2ccc([N+](=O)[O-])cc2)C=C(c2ccccc2)N1c1ccc(O)cc1	61*	6	54*	0	38*
CC(=O)Nc1ccc(Nc2c3c4c(cccc4n(C)c2=O)C(=O)c2ccccc2-3)cc1	13	21	52*	-1	26
O=C(NC1CCCc2ccccc21)c1cccc(F)c1 (configuration not stated)	-6	nt	-6	nt	0
N#CC(=C1C=CC(=NO)C(Cl)=C1)c1ccc(Cl)cc1	-20	nt	67*	nt	33
COc1cc(C(=O)N2CCN(C(=O)c3ccccc3)CC2)cc(OC)c1OC	-1	13	-18	-1	-1
CCOC(=O)N1CCN(C(=O)/C=C/c2ccc(OC)c(OC)c2)CC1	28	-3	11	2	9
O=C(c1ccco1)N1CCN(S(=O)(=O)/C=C/c2ccccc2)CC1	7	6	-10	-3	-9
Cc1ccc2cc3c(N)c(C(=O)N4CC(=O)Nc5ccccc54)sc3nc2c1	nt	98*	nt	-20	nt
COc1ccc2cc(/C=C/C(=O)N3CCN(CC(=O)N4CCCCCC4)CC3)ccc2c1	60*	1	0	2	-2
O=C(CCl)c1ccc2c(c1)CCN2C(=O)C1CCCCC1	-8	31	53*	-1	31
O=C(O)c1ccccc1SCCS(=O)(=O)c1ccc(Cl)cc1Cl	0	6	4	-2	-1
Cc1ccc(S(=O)(=O)CCC(=O)c2cccc([N+](=O)[O-])c2)cc1	-2	14	59*	-3	18
C#CCOCCOCCOCCNc1nc(N2CCN(C(=O)CCCCCCCCCCNC(=O)[C@H]([C@@H](C)CC)n3cc(CCCCN=C(N)N)nn3)CC2)nc(N2CCN(C(=O)CCCCCCCCCCNC(=O)[C@H](CCCN=C(N)N)n3cc(C[C@@H](C)CC)nn3)CC2)n1	nt	35	nt	73*	nt
COc1ccc2c(c1)c(=O)oc1c(C)c(OCc3cc(C(=O)O)oc3C)ccc12	-1	-3	56*	-1	1
